Measured values published in the array DNA melting data of Ke et al. (doi:10.1101/2024.01.08.574731).

Assays:
[1] = folding enthalpy; higher = less favourable; fluorescence melt of hairpins on a sequencing array, two-state fit; settings: sodium 0.088 M
Outline: (§1)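 Melting temperature and folding enthalpy were obtained by bootstrapped two-state fitting. Fits used Cy3 fluorescence of library hairpins with annealed Cy3 and quencher oligos on a sequenced MiSeq flow cell, imaged in 50 mM Na-HEPES pH 8.0, 25 mM NaCl in 2.5 °C steps up to 60 °C and normalised to pre-quench Cy3 and control constructs. Four replicates were combined by inverse-variance weighting, and fitted temperatures were raised by 9.35 °C to match UV melts.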

[2] = melting temperature; fluorescence melt of hairpins on a sequencing array, two-state fit, raised by 9.35 °C to match UV melts; settings: sodium 0.088 M
Outline: as §1

Sequence | folding enthalpy [1] [kcal/mol] | Tm [2] [°C]
GATGGCGAAAGCCCATC ((((((....))).))) | -16.6 | 52.4
GGTGGAGGAAACTTCACC ((((.((....)).)))) | -33.4 | 50.1
GATCCGAACACGGATC ((((((....)))))) | -36.6 | 57.2
GTACTCGCGAAAGCGTAC (((..(((....)))))) | -11.1 | 30.4
GATCTATTCCTAGATC ((((((....)))))) | -29.9 | 40.4
GGTTTCGGAAACGAAACC (((((((....))))))) | -46 | 66.5
GATCGAGCGATCGATC ((((((....)))))) | -35.6 | 57.5
GATCGAGAACTCGATC ((((((....)))))) | -37.6 | 57
GTAAGACGAAAGTCATAC (((.(((....))).))) | -20.6 | 39.1
GCCTCCGAAAGGACAGGC ((((((....)))..))) | -36.5 | 49.8
CGTTAACGGAAACGTACG (((..(((....)))))) | -17.6 | 37
GTTGACGAAAGTCTGAAC ((((((....)))..))) | -11.5 | 25.1
GTGGGGGGAAACCCTCAC (((.(((....))).))) | -30.3 | 52.6
GATCTAGACTAGATC ((((((...)))))) | -36.6 | 40.8
GCCAGACGAAAGTCCGGC (((.(((....))).))) | -27.6 | 60.1
GATCGCAATCGCGATC ((((((....)))))) | -32.2 | 67.9
GAGGACGAAAGTCCGCTC ((((((....)))..))) | -12.1 | 67.5
GGTGTAGGAAACTATGCC ((..(((....)))..)) | -32.3 | 35.7
GAGGCTCCGAAAGGACTC (((..(((....)))))) | -15.5 | 34.4
GCTAACGAAAGTTTCAGC ((((((....)))..))) | -14.2 | 29.7
AGTTTGAAAAAACT (((((....))))) | -12.1 | 33
GATCTGCTGGCAGATC ((((((....)))))) | -43.6 | 62.5
GCCTAGCGAAAGCAAGGC ((((.((....)).)))) | -29.3 | 67.2
GAGCTCGGAAACGGGCTC ((((.((....)).)))) | -44.2 | 60.7

Sequence | folding enthalpy [1] [kcal/mol] | Tm [2] [°C]
GATCGTACAAACGATC ((((((....)))))) | -40.2 | 52.6
GATCAAGGTTTTGATC ((((((....)))))) | -29.7 | 45.1
CAAGTGAAAACTTG (((((....))))) | -23.7 | 42.9
GACACGGGAAACTGTGTC (((((.(....).))))) | -42.2 | 53.5
GCACACGGAAACATGCGC ((.((.(....).)).)) | -19.6 | 30.2
GCGAACCATCGC ((((....)))) | -18.7 | 47.7
GATCACTCTGGTGATC ((((((....)))))) | -39.8 | 58.8
GTACACGGAAACGTGTGC (.(((((....))))).) | -27.1 | 56.2
GGTATCGAAAGATCACC ((((((....))).))) | -21.9 | 35
GATCCTGACAAGGATC ((((((....)))))) | -38 | 63
GTTGGCGGAAACGCTAGC (.(.(((....))).).) | -13.2 | 34.5
GATCGTGCAACGATC ((((((...)))))) | -41 | 67.8
GACCTACCGAAAGGTGTC (((..(((....)))))) | -18 | 30.8
GGCTGGGGAAACCCAGTC (.(((((....))))).) | -41.6 | 55.8
GCGATGCGAAAGCACAGC ((..(((....)))..)) | -19.2 | 52
GATCCACATCTGGATC ((((((....)))))) | -29.1 | 49.2
GTCGCGGGAAACTGCGAC (((((.(....).))))) | -41.2 | 65.3
CGCGGACTTCTCCGCG ((((((....)))))) | -35.6 | 65.9
GATCCCGAAAGGGAAATC ((((((....)))..))) | -12.1 | 35.1
GCACAGCGAAAGCCGTGC ((((.((....)).)))) | -24.4 | 65.6
GTCGGCACGAAAGTGGAC (((..(((....)))))) | -12.3 | 34.7
GATCAGGGCTCTGATC ((((((....)))))) | -38.8 | 55.1
GCGGTTGGAAACAGCTGC ((.(.((....)).).)) | -25.9 | 52.3
GAGTAGCGAAAGCTTCTC (((.(((....))).))) | -26.4 | 47.2

Sequence | folding enthalpy [1] [kcal/mol] | Tm [2] [°C]
CGACACGGAAACGTTCG (((.(((....)))))) | -35 | 42
GGTAATGGAAACGTTACC (((((.(....).))))) | -40.4 | 45
GAGTGCGAAAGCACCTC ((((((....))).))) | -10.3 | 54.8
GATCCACTCGTGGATC ((((((....)))))) | -45.8 | 63.2
GCTCCGCGAAAGCGGCGC ((.((((....)))).)) | -18.6 | 65.1
GTTGCGCGAAAGCGAAC (((.(((....)))))) | -13.4 | 45.5
GGGTGACCGAAAGGTCCC (((..(((....)))))) | -12.5 | 51.6
GCCCGAGGAAACTCGGAC (.(((((....))))).) | -13.1 | 48.4
GCAACCGAAAGGTTTTGC ((((((....)))..))) | -14.4 | 39.9
GTCGACGAAAGTCTAGAC ((((((....)))..))) | -24 | 42.3
GTCTGCGAAAGCAGGGAC ((((((....)))..))) | -7.79 | 42.8
GATCAATGCATTGATC ((((((....)))))) | -65.6 | 52.3
GAGTAGGGAAACCTACTC (((((((....))))))) | -46.6 | 57
GTTTACCGAAAGGTAAC (((.(((....)))))) | -12.7 | 44.2
GTTCGGGGAAACCTGAAC ((((.((....)).)))) | -38.9 | 49.9
GCTTGAGGAAACTCAAAC (.(((((....))))).) | -13.8 | 30.6
GCATATGGAAACACATGC ((((.((....)).)))) | -26.8 | 35.8
GAGCCAGCGAAAGCTCTC (((..(((....)))))) | -10.3 | 34.8
GTTTGGTCGAAAGACAAC (((..(((....)))))) | -13.2 | 31.4
GAACGGGGAAACCTGTTC ((((.((....)).)))) | -32.4 | 49
GCGTAGTCACGC ((((....)))) | -21.2 | 51.5
GATCCGGTTTCGGATC ((((((....)))))) | -44.2 | 59.5
GCAGAGCGAAAGCACGGC ((.(.((....)).).)) | -20.9 | 55.1
CGTACCGGAAACGGAACG (((.(((....))).))) | -30.7 | 50.7

Sequence | folding enthalpy [1] [kcal/mol] | Tm [2] [°C]
GATCAGTTTGCTGATC ((((((....)))))) | -44.1 | 53.8
GTTTAGAAATAAAC (((((....))))) | -9.32 | 28.4
GGCGTATCGAAAGATGCC (((..(((....)))))) | -22.5 | 47.9
GCCCTCGAAAGAGACGGC ((((((....)))..))) | -25.3 | 44.8
GTTACCGAAAGGTGTAAC ((((((....)))..))) | -14.9 | 32.2
GAAGGAGGAAACCCCTTC (((((.(....).))))) | -31.3 | 36.9
GGATGACGAAAGTCTCC (((.(((....)))))) | -20 | 48.6
GCACCAGGAAACTGGCGC ((.((((....)))).)) | -41.4 | 55.6
GCCGTCGAAAGACTGGC ((((((....))).))) | -33.4 | 56.4
GGGAGGAAACTCCC (((((....))))) | -33.5 | 56
GAAGACGAAAGTCTCTTC ((((((....)))..))) | -23.9 | 51.6
GACGGGACGAAAGTCGTC (((..(((....)))))) | -17.1 | 45.8
GCTCGGCGAAAGCAGCGC ((.(.((....)).).)) | -14 | 58.5
CGAGCCGGAAACGGTCG (((.(((....)))))) | -27.3 | 48.6
CGTCGTCGGAAACGAACG (((..(((....)))))) | -24.9 | 48.8
GGAACGGAAACGTTCC ((((((....)))))) | -40.4 | 64.2
GCTCGCCGAAAGGCAGC (((.(((....)))))) | -19.9 | 62.6
GATCGGGTGCCGATC ((((((...)))))) | -49.1 | 55.2
GCGTGGCGAAAGCTTCGC (((..((....))..))) | -23.6 | 59.5
GTCCAACGAAAGTTCGAC (((.(((....))).))) | -27 | 35.9
GCCCTGCGAAAGCTAGGC (((..((....))..))) | -20.3 | 55.2
